The subject of one test is MDA-MB-231. Nature of the test: Cytotoxicity against human MDA-MB-231 cells assessed as cell growth inhibition after 24 hrs by MTT assay. It is filed as functional, cell-based. As to conditions: MDA-MB-231, 24 h. The procedure, abridged:
(§1)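 Cells seeded 24 h in RPMI 1640 + 10% FBS. RWPE-1 was kept in K-SFM with bovine pituitary extract and EGF. Cells then exposed to compounds for 24 h at 37 °C, 5% CO2, with DMSO vehicle and docetaxel as positive control. MTT added for 4 h, absorbance read at 570 nm. Triplicate runs, IC50 reported as mean of three experiments.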

Another test relates to HeLa. As to the kind of experiment: Cytotoxicity against human HeLa cells assessed as cell growth inhibition after 24 hrs by MTT assay. It is filed as functional, cell-based. A digest of the protocol: as §1
The subject of another test is K562. Nature of the test: Cytotoxicity against human K562 cells assessed as cell growth inhibition after 24 hrs by MTT assay. Type of test: functional, cell-based. As to conditions: K562, 24 h. A digest of the protocol:
as §1
A general note: Formazan colour is commonly taken as a measure of viable cells.

The next test relates to PC-3. Nature of the test: Cytotoxicity against human PC3 cells assessed as cell growth inhibition after 24 hrs by MTT assay. It is filed as functional, cell-based. The conditions noted are these: PC-3, 24 h. The procedure, abridged: as §1
For another test, the system named is DU-145. Nature of the test: Cytotoxicity against human DU145 cells assessed as cell growth inhibition after 24 hrs by MTT assay. Type of test: functional, cell-based. As to conditions: DU-145, 24 h. The procedure, abridged: as §1
The next test relates to MCF7. As to the kind of experiment: Cytotoxicity against human MCF7 cells assessed as cell growth inhibition after 24 hrs by MTT assay. It is filed as functional, cell-based. The conditions noted are these: MCF7, 24 h. The procedure, abridged:
as §1

A further test has as its system RWPE-1. Nature of the test: Cytotoxicity against human RWPE1 cells assessed as cell growth inhibition after 24 hrs by MTT assay. The conditions noted are these: RWPE-1, 24 h. It is filed as cell-based. A digest of the protocol:
as §1

A word on the IC50: it is the concentration at which inhibition is half-maximal.

For `CCCCCCOc1cc2c(cc1OCCCCCC)[C@@H]1CC(=O)C[C@@H](C)N1CC2` (relative stereo), the IC50 in the test with MDA-MB-231, in the test with HeLa, with K562, in the test with PC-3, in the test on DU-145 and with MCF7 was > 20 µM each time. In the test with RWPE-1, the IC50 is > 20 µM.

As to `O[C@@H]1C[C@@H](c2ccc(-c3ccccc3)cc2)N2CCc3cc(OCc4ccccc4)c(OCc4ccccc4)cc3[C@@H]2C1`, the half-maximal inhibitory concentration (IC50) in the test with MDA-MB-231 was found to be 3.28 µM; in the test on HeLa it was 3.42 µM; in the test on K562 it was 3.24 µM; with PC-3 it was 1.16 µM; with DU-145, 1.36 µM; in the test on MCF7, 0.28 µM. Further, the IC50 in the test with RWPE-1 came out at 4.42 µM.

Regarding `O=C1C[C@@H](c2ccccc2)N2CCc3cc(O)c(O)cc3[C@@H]2C1` (relative stereo), the IC50 in the test on MDA-MB-231, with HeLa, in the test on K562, in the test on PC-3, with DU-145 and with MCF7 was > 20 µM each time. The IC50 in the test with RWPE-1 is > 20 µM.

For the compound `Cc1cc(C)cc(COc2cc3c(cc2OCc2cc(C)cc(C)c2)CN(C(=O)OC(C)(C)C)CC3)c1`, the half-maximal inhibitory concentration (IC50) with MDA-MB-231, in the test on HeLa, in the test on K562, with PC-3, in the test on DU-145 and in the test with MCF7 was > 20 µM in each case. For the same compound, the 50% inhibitory concentration (IC50) with RWPE-1 is > 20 µM.

For `O=C1C[C@@H](c2ccccc2)N2CCc3cc4c(cc3[C@@H]2C1)OCO4` (relative stereo), the half-inhibitory concentration (IC50) in the test with MDA-MB-231, with HeLa, in the test with K562, in the test on PC-3, with DU-145 and with MCF7 was > 20 µM throughout. In addition, in the test with RWPE-1, the half-inhibitory concentration (IC50) was > 20 µM.

Turning to `COc1ccc([C@@H]2C[C@H](O)C[C@H]3c4cc(OCc5cc(C)cc(C)c5)c(OCc5cc(C)cc(C)c5)cc4CCN23)cc1OC`, the IC50 in the test with MDA-MB-231, in the test on HeLa, in the test on K562, with PC-3, in the test with DU-145 and in the test with MCF7 was > 20 µM each time. In the test with RWPE-1, the IC50 is > 20 µM.

Take `COc1ccc([C@@H]2CC(=O)C[C@H]3c4cc(OCc5ccccc5)c(OCc5ccccc5)cc4CCN23)cc1` (relative stereo): the IC50 with MDA-MB-231, in the test on HeLa, in the test with K562, with PC-3, with DU-145 and in the test on MCF7 was > 20 µM throughout. Further, the half-maximal inhibitory concentration (IC50) in the test on RWPE-1 was > 20 µM.

For the compound `COc1cc2c(cc1OC)[C@@H]1C[C@H](O)C[C@@H](c3ccccc3)N1CC2`, the IC50 with MDA-MB-231, with HeLa, with K562, in the test with PC-3, in the test with DU-145 and in the test with MCF7 was > 20 µM in each case. In addition, in the test on RWPE-1, the IC50 was > 20 µM.

`c1ccc(COc2cc3c(cc2OCc2ccccc2)[C@@H]2CCC[C@@H](c4ccccc4)N2CC3)cc1`: the concentration for half-maximal inhibition (IC50) in the test with MDA-MB-231, in the test with HeLa, with K562, with PC-3, in the test on DU-145 and in the test with MCF7 was > 20 µM each time. The half-maximal inhibitory concentration (IC50) in the test on RWPE-1 was > 20 µM.

In the case of `CCCCCCCCCCCCCCCCOc1cc2c(cc1OCCCCCCCCCCCCCCCC)[C@@H]1CC(=O)C[C@@H](C)N1CC2`, the concentration for half-maximal inhibition (IC50) in the test on MDA-MB-231, in the test with HeLa, in the test on K562, in the test on PC-3, in the test with DU-145 and in the test with MCF7 was > 20 µM throughout. Besides, in the test on RWPE-1, the concentration for half-maximal inhibition (IC50) is > 20 µM.

As for `COc1cc([C@@H]2C[C@H](O)C[C@H]3c4cc(OCc5ccccc5)c(OCc5ccccc5)cc4CCN23)cc(OC)c1OC`, the IC50 in the test on MDA-MB-231, with HeLa, with K562, with PC-3, with DU-145 and in the test with MCF7 was > 20 µM in each case. For the same compound, the IC50 in the test on RWPE-1 is > 20 µM.

With `C[C@@H]1CC(=O)C[C@H]2c3cc(OCc4cc(C(F)(F)F)cc(C(F)(F)F)c4)c(OCc4cc(C(F)(F)F)cc(C(F)(F)F)c4)cc3CCN12` (relative stereo), the IC50 in the test on MDA-MB-231, in the test on HeLa, in the test on K562, with PC-3, in the test on DU-145 and in the test with MCF7 was > 20 µM throughout. Further, the IC50 in the test on RWPE-1 was > 20 µM.

As to `C[C@@H]1C[C@@](C)(O)C[C@H]2c3cc(OCc4ccc(Br)cc4)c(OCc4ccc(Br)cc4)cc3CCN12`, the half-maximal inhibitory concentration (IC50) in the test on MDA-MB-231 was found to be 1.2 µM; with HeLa, 1.88 µM; in the test with K562, 1.79 µM; in the test on PC-3, 0.79 µM; with DU-145, 1.97 µM; with MCF7, 0.84 µM. Further, the IC50 in the test with RWPE-1 stood at 2.95 µM.

For the compound `Cc1cc(C)cc(COc2cc3c(cc2OCc2cc(C)cc(C)c2)[C@@H]2CC(=O)C[C@@H](C)N2CC3)c1` (relative stereo), the IC50 in the test with MDA-MB-231, in the test on HeLa, in the test on K562, with PC-3, in the test with DU-145 and with MCF7 was > 20 µM each time. In addition, the IC50 in the test on RWPE-1 was > 20 µM.

In the case of `CC1(C)CC(=O)C[C@H]2c3cc(OCc4ccccc4)c(OCc4ccccc4)cc3CCN21`, the IC50 in the test with MDA-MB-231, in the test on HeLa, in the test on K562, in the test with PC-3, in the test with DU-145 and in the test on MCF7 was > 20 µM each time. For the same compound, the IC50 with RWPE-1 is > 20 µM.

In the case of `Oc1cc2c(cc1O)[C@@H]1C[C@H](O)C[C@@H](c3ccccc3)N1CC2`, the IC50 in the test with MDA-MB-231, in the test with HeLa, with K562, with PC-3, in the test with DU-145 and in the test on MCF7 was > 20 µM throughout. Moreover, the IC50 with RWPE-1 is > 20 µM.

On to `CCCCCC[C@@H]1C[C@@H](O)C[C@H]2c3cc(OCc4ccccc4)c(OCc4ccccc4)cc3CCN12`, for which the IC50 with MDA-MB-231, in the test on HeLa, with K562, with PC-3, with DU-145 and with MCF7 was > 20 µM throughout. Moreover, the IC50 in the test with RWPE-1 is > 20 µM.

Turning to `COc1cc([C@@H]2CC(=O)C[C@H]3c4cc(OCc5ccccc5)c(OCc5ccccc5)cc4CCN23)cc(OC)c1OC` (relative stereo), the IC50 with MDA-MB-231, with HeLa, in the test with K562, in the test with PC-3, with DU-145 and in the test on MCF7 was > 20 µM each time. In addition, the 50% inhibitory concentration (IC50) in the test on RWPE-1 is > 20 µM.

Take `C[C@@H]1C[C@@H](O)C[C@H]2c3cc(OCc4ccccc4)c(OCc4ccccc4)cc3CCN12`: the IC50 in the test on MDA-MB-231 was found to be 1.15 µM; in the test with HeLa, 2.66 µM; in the test with K562, 1.52 µM; in the test on PC-3, 2.81 µM; in the test with DU-145 it was 2.18 µM; in the test on MCF7 it was 2.2 µM. For the same compound, the half-maximal inhibitory concentration (IC50) with RWPE-1 was determined as 1.84 µM.

Consider `O[C@@H]1CCN2CCc3cc(OCc4ccccc4)c(OCc4ccccc4)cc3[C@@H]2C1` (relative stereo), for which the IC50 in the test on MDA-MB-231, in the test on HeLa, with K562, with PC-3, with DU-145 and with MCF7 was > 20 µM in each case. Moreover, the IC50 in the test with RWPE-1 was > 20 µM.

For `COc1ccc([C@@H]2C[C@H](O)C[C@H]3c4cc(OCc5ccccc5)c(OCc5ccccc5)cc4CCN23)cc1OC`, the IC50 in the test with MDA-MB-231, in the test on HeLa, with K562, with PC-3, with DU-145 and with MCF7 was > 20 µM in each case. In addition, the IC50 in the test on RWPE-1 is > 20 µM.

For `C[C@@H]1CC(=O)C[C@H]2c3cc(OCc4cc(F)cc(F)c4)c(OCc4cc(F)cc(F)c4)cc3CCN12` (relative stereo), the IC50 in the test with MDA-MB-231, with HeLa, in the test on K562, with PC-3, with DU-145 and in the test on MCF7 was > 20 µM throughout. The 50% inhibitory concentration (IC50) in the test with RWPE-1 is > 20 µM.

In the case of `COc1ccc([C@@H]2C[C@@H](O)C[C@H]3c4cc(OCc5cc(F)cc(F)c5)c(OCc5cc(F)cc(F)c5)cc4CCN23)cc1OC`, the half-inhibitory concentration (IC50) in the test on MDA-MB-231 came out at 1.3 µM; in the test with HeLa, 4.67 µM; with K562, 3.92 µM; in the test with PC-3, 1.71 µM; in the test with DU-145 it was 3.96 µM; with MCF7 it was 3.52 µM. Also, the concentration for half-maximal inhibition (IC50) in the test on RWPE-1 is 2.24 µM.

Consider `CC[C@@H]1C[C@H](O)C/C=C(/C)[C@H]2c3cc(OCc4ccccc4)c(OCc4ccccc4)cc3CCN12`, for which the IC50 in the test with MDA-MB-231, in the test on HeLa, with K562, in the test with PC-3, in the test on DU-145 and in the test on MCF7 was > 20 µM throughout. Besides, the IC50 in the test with RWPE-1 was > 20 µM.

Source of the values: ChEMBL document CHEMBL4425094, “Novel Benzo[a]quinolizidine Analogs Induce Cancer Cell Death through Paraptosis and Apoptosis” (J Med Chem, 2016).
